A short description of assay [1]: Inhibition of recombinant Plasmodium falciparum recombinant IspC using […]1-Deoxy-D-xylulose 5-phosphate substrate by photometric assay. A digest of the protocol:
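Enzyme IC50 from nonlinear regression of inhibition data; mean ± SD from nine or more data points.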

Assay [2] deals with Plasmodium falciparum. The assay is described as follows: Antiplasmodial activity against chloroquine-sensitive Plasmodium falciparum 3D7 incubated for 3 days by HRP2 detection based ELISA method. It counts as functional, organism-based. As to conditions: 3D7, 72 h. In outline: (§1)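 P. falciparum in continuous in vitro culture, growth inhibition assay. Each compound was tested in 12 serial dilutions, in duplicate. IC50 is the mean of at least two independent experiments.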

The subject of assay [3] is Plasmodium falciparum. The assay is described as follows: Antiplasmodial activity against chloroquine-resistant Plasmodium falciparum Dd2 incubated for 3 days by HRP2 detection based ELISA method. It counts as functional, organism-based. As to conditions: Dd2, 72 h. A digest of the protocol:
as §1

What is called IC50 is the concentration that inhibits the measured activity by half.

Take `Cc1ccc(C(CCC(=O)N(C)O)P(=O)(O)O)cc1` (stereo not given): in assay [1], the IC50 came to 14 nM.
Turning to `CN(O)C(=O)COC(c1ccc(F)cc1F)P(=O)(O)O` (stereo not given), the concentration for half-maximal inhibition (IC50) was found to be 1300 nM with Plasmodium falciparum [2], 1200 nM in the assay on Plasmodium falciparum [3] and 65 nM in assay [1].
The corresponding values for `CN(O)C(=O)COC(c1ccccc1)P(=O)(O)O` (stereo not given) are 1200 nM, 700 nM and 37 nM.
For `CN(O)C(=O)COC(c1ccc(Cl)c(Cl)c1)P(=O)(O)O` (stereo not given) the same measures were 240 nM, 140 nM and 14 nM.
`Cc1ccc(C(OCC(=O)NO)P(=O)(O)O)cc1` (stereo not given): the 50% inhibitory concentration (IC50) in the assay on Plasmodium falciparum [2] was greater than 50000 nM; in assay [1], 1800 nM.
As for `CCNC(=O)ON(C)C(=O)COC(c1ccc(F)c(F)c1)P(=O)(OCOC(=O)C(C)(C)C)OCOC(=O)C(C)(C)C` (stereo not given), the IC50 came to 31 nM in the assay with Plasmodium falciparum [2] and 22 nM in the assay with Plasmodium falciparum [3].
Take `CN(O)C(=O)CCC(c1ccccc1)P(=O)(O)O` (stereo not given): the IC50 in assay [1] turned out to be 3.1 nM.
`O=C(COC(c1ccc(F)cc1F)P(=O)(O)O)NO` (stereo not given): the results for the half-maximal inhibitory concentration (IC50) (in the assay with Plasmodium falciparum [2]; in assay [1]) were greater than 50000 nM and 1700 nM, respectively.
As to `CN(O)C(=O)COC(c1ccc(F)cc1)P(=O)(O)O` (stereo not given), the values for the IC50 (with Plasmodium falciparum [2]; in the assay with Plasmodium falciparum [3]; in assay [1]) were 480 nM, 350 nM and 27 nM, respectively.
The corresponding values for `CN(O)C(=O)COC(c1cccc2ccccc12)P(=O)(O)O` (stereo not given) are 520 nM, 350 nM and 39 nM.
As to `CCOC(=O)ON(C)C(=O)COC(c1ccc(F)c(F)c1)P(=O)(OCOC(=O)C(C)(C)C)OCOC(=O)C(C)(C)C` (stereo not given), the results for the IC50 in the assay with Plasmodium falciparum [2] and in the assay on Plasmodium falciparum [3] were 23 nM and 19 nM, respectively.
For `O=CN(O)CCCP(=O)(O)O` [FOSMIDOMYCIN SODIUM] the same measures were 880 nM and 810 nM.
As to `CCN(O)C(=O)COC(c1ccccc1)P(=O)(O)O` (stereo not given), the IC50 with Plasmodium falciparum [2] came out at 8100 nM; in the assay on Plasmodium falciparum [3], 3800 nM; in assay [1], 210 nM.
With `Cc1ccc(C(OCC(=O)N(C)O)P(=O)(O)O)cc1` (stereo not given), the IC50 in the assay on Plasmodium falciparum [2] was found to be 180 nM; in the assay with Plasmodium falciparum [3] it was 190 nM; in assay [1], 25 nM.
In the case of `CN(O)C(=O)COC(c1ccc(F)c(F)c1)P(=O)(OCOC(=O)C(C)(C)C)OCOC(=O)C(C)(C)C` (stereo not given), the IC50 in the assay with Plasmodium falciparum [2] came to 13 nM; in the assay on Plasmodium falciparum [3], 22 nM.
For the compound `O=C(COC(c1ccccc1)P(=O)(O)O)NO` (stereo not given), the IC50 in the assay on Plasmodium falciparum [2] is greater than 50000 nM; in assay [1], 1500 nM.
For the compound `CN(O)C(=O)COC(c1ccc(F)c(F)c1)P(=O)(O)O` (stereo not given), the results for the IC50 (in the assay with Plasmodium falciparum [2]; with Plasmodium falciparum [3]; in assay [1]) were 540 nM, 130 nM and 12 nM, respectively.

Values taken from ChEMBL document CHEMBL2163278, “α-Substituted β-oxa isosteres of fosmidomycin: synthesis and biological evaluation” (J Med Chem, 2012).
